Results on 23 compounds are retold here after ChEMBL document CHEMBL1141396, “Synthesis and mixed lineage kinase activity of pyrrolocarbazole and isoindolone analogs of (+)K-252a” (J Med Chem, 2007).

The target of experiment [1] is T1, Mitogen-activated protein kinase kinase kinase 9 (Homo sapiens, UniProt P80192). Nature of the experiment: Inhibition of GST-MLK1 expressed in baculovirus.
The target in experiment [2] is Mitogen-activated protein kinase kinase kinase 11 (Homo sapiens, UniProt Q16584). As to the kind of experiment: Inhibition of GST-MLK3 expressed in baculovirus.
Experiment [3] addresses Mitogen-activated protein kinase kinase kinase 10 (Homo sapiens, UniProt Q02779). As to the kind of experiment: Inhibition of GST-MLK2.
Another experiment concerns the target Protein kinase C (PKC). Nature of the experiment: Inhibition of PKC. It counts as protein assay, Homo sapiens.
Experiment [4] concerns the target T1, Mitogen-activated protein kinase kinase kinase 9. Nature of the experiment: Inhibition of MKK4 phosphorylation in MLK1 transfected CHO cells at 1 uM after 1 hr. Type of experiment: functional, cell-based. In short, it runs like this:
(§1)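 CHO cells transfected with MLK1 plus dominant-negative MKK4 cDNA. Compound exposure 1 h, tested up to 1 µM. Phospho-MKK4 read by ELISA.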

The target of experiment [5] is T2, Choline O-acetyltransferase (Rattus norvegicus) (UniProt P32738).
T2 sequence (whole entry): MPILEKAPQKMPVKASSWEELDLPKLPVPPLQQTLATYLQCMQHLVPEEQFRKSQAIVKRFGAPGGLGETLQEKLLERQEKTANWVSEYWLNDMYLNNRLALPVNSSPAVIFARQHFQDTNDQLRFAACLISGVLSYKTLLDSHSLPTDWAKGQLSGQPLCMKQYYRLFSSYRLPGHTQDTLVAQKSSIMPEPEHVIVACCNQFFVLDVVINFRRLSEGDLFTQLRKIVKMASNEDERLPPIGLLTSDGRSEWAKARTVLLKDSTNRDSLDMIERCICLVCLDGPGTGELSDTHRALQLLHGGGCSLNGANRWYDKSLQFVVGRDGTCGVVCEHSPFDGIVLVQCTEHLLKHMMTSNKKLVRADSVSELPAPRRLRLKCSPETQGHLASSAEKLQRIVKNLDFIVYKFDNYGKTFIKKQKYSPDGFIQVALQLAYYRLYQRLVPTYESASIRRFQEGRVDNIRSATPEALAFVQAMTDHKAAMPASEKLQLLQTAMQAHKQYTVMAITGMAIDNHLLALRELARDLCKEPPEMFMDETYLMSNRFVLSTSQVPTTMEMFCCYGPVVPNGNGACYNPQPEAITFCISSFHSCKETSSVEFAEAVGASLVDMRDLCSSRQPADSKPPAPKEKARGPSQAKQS
As to the kind of experiment: Enhancement of choline acetyltransferase activity in embryonic rat spinal cord at 300 nM. In short, it runs like this:
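Embryonic rat spinal cord cultures; compounds at 300 nM, ChAT activity measured after 2 days in culture, expressed as percent of basal (100%). K-252a run as internal control. Mean ± standard deviation of three independent experiments.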

For experiment [6], the target named is Platelet-derived growth factor receptor beta (Homo sapiens) (UniProt P09619). Nature of the experiment: Inhibition of PDGFRbeta at 1 uM.
Experiment [7] concerns the target Epidermal growth factor receptor (Homo sapiens) (UniProt P00533). As to the kind of experiment: Inhibition of EGFR at 1 uM.
For experiment [8], the target named is Fibroblast growth factor receptor 1 (Homo sapiens) (UniProt P11362). As to the kind of experiment: Inhibition of FGFR1 at 1 uM.
Fibroblast growth factor receptor 1 (Homo sapiens), sequence (P11362 22-822 limits assumed): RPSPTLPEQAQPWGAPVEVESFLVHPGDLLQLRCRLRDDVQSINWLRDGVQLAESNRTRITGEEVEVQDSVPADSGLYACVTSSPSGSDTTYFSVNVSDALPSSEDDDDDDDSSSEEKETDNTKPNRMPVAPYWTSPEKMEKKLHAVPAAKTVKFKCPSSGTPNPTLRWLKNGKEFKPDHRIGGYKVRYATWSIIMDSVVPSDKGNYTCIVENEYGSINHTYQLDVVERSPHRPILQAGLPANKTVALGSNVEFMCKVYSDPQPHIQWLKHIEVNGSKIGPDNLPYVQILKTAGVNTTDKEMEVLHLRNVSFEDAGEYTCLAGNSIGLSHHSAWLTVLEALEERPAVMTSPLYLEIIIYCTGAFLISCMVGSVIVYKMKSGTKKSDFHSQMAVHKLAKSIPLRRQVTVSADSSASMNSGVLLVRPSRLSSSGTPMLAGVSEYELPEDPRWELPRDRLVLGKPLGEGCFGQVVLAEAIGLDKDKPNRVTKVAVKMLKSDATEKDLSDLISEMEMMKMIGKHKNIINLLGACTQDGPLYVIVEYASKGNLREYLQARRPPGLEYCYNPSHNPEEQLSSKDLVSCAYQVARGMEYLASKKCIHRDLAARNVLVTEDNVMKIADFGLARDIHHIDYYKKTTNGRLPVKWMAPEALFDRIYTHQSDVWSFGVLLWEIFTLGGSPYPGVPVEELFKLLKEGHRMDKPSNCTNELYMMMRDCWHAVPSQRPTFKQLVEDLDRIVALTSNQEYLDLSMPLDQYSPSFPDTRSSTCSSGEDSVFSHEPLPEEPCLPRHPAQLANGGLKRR
The target of experiment [9] is Cyclin-dependent kinase 1 (Homo sapiens) (UniProt P06493). As to the kind of experiment: Inhibition of CDK1 at 1 uM.
Cyclin-dependent kinase 1 (Homo sapiens), sequence (P06493 whole entry, looked up): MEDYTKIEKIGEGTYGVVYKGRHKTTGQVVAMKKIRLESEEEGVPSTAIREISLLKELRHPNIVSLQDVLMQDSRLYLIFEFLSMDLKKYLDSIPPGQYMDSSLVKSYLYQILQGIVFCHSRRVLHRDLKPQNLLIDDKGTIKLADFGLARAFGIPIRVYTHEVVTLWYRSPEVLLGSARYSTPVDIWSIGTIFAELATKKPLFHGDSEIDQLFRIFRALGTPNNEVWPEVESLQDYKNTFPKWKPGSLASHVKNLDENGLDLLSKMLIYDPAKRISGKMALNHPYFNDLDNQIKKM
For experiment [10], the target named is Cyclin-dependent kinase 2 (Homo sapiens) (UniProt P24941). As to the kind of experiment: Inhibition of CDK2 at 1 uM.
The target of experiment [11] is Mitogen-activated protein kinase 14 (Homo sapiens) (UniProt Q16539). Nature of the experiment: Inhibition of p38-alpha at 1 uM.
The target in experiment [12] is Angiopoietin-1 receptor (Homo sapiens) (UniProt Q02763). As to the kind of experiment: Inhibition of TIE2 at 1 uM.
Angiopoietin-1 receptor (Homo sapiens), sequence (Q02763 whole entry): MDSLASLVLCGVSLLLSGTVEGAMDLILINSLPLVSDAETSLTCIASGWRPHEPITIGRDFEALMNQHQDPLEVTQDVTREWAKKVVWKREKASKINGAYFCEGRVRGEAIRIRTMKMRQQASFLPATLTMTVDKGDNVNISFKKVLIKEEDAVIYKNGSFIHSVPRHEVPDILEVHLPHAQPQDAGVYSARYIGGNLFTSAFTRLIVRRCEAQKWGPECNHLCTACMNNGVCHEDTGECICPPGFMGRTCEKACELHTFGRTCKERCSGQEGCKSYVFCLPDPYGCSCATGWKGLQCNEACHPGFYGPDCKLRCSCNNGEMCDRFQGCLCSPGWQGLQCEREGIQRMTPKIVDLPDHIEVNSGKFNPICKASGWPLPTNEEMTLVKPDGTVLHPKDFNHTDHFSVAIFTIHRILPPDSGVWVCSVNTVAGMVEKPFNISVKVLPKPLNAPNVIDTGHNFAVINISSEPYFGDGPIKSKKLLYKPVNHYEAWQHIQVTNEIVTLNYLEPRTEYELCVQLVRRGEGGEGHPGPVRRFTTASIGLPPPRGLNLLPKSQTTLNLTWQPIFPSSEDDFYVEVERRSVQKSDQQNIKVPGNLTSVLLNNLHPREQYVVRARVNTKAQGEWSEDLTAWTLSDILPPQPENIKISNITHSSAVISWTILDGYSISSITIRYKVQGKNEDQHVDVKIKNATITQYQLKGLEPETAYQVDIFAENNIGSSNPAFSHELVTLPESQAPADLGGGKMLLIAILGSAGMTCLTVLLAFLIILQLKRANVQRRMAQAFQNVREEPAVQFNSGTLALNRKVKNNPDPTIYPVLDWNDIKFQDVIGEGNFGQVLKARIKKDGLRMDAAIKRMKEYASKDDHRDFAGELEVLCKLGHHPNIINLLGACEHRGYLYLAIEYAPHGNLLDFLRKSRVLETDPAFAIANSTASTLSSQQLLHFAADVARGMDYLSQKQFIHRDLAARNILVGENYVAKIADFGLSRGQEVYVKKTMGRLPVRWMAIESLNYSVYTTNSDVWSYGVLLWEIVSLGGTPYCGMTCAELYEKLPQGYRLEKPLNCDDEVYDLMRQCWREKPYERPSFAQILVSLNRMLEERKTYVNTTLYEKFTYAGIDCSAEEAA
Experiment [13] deals with Mitogen-activated protein kinase 8 (Homo sapiens) (UniProt P45983). As to the kind of experiment: Inhibition of JNK1 at 1 uM.
Mitogen-activated protein kinase 8 (Homo sapiens), sequence (P45983 whole entry): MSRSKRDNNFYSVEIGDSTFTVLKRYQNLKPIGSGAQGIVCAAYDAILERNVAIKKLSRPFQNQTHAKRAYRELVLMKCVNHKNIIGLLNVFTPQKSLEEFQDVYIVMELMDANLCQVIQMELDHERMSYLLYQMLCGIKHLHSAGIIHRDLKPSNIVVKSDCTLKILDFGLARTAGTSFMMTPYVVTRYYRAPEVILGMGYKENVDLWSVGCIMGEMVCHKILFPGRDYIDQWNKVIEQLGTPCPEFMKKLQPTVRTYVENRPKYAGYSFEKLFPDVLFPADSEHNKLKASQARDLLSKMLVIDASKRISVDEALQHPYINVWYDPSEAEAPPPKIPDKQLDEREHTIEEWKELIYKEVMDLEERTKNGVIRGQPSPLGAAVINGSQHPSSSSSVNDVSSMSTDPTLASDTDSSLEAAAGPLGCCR
Experiment [14] concerns the target Insulin receptor (Homo sapiens) (UniProt P06213). As to the kind of experiment: Inhibition of IRKbeta at 1 uM.
Experiment [15] concerns the target High affinity nerve growth factor receptor (Homo sapiens, UniProt P04629). Nature of the experiment: Inhibition of TrkA.
Experiment [16] has as its target Vascular endothelial growth factor receptor 2 (Homo sapiens, UniProt P35968). Nature of the experiment: Inhibition of VEGFR2.
In experiment [17] the target is T1, Mitogen-activated protein kinase kinase kinase 9. As to the kind of experiment: Inhibition of MKK4 phosphorylation in MLK1 transfected CHO cells after 1 hr. Type of experiment: functional, cell-based. The method in brief:
as §1

The source made the active and inactive calls. The calls are words filed in the database; no cut-off is given here.

Insulin receptor (Homo sapiens), sequence (P06213 28-758 limits assumed): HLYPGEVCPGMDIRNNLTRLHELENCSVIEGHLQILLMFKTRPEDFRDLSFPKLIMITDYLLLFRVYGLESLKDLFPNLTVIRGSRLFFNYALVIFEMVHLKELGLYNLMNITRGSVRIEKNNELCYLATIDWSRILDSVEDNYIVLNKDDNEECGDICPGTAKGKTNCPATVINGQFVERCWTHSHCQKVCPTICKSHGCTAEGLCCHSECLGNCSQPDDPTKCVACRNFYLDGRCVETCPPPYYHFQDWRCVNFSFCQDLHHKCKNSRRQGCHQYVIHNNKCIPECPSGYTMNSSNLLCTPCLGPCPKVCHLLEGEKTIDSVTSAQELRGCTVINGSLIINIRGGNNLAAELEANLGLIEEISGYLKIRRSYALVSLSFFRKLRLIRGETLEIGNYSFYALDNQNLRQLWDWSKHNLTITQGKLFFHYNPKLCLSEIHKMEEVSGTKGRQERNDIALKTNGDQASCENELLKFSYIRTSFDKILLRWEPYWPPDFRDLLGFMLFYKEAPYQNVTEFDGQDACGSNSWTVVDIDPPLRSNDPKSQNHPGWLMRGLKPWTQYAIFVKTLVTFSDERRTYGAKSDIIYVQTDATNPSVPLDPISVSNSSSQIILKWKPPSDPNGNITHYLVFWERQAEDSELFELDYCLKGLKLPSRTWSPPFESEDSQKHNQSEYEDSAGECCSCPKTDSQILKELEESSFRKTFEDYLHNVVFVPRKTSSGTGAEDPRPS
Insulin receptor (Homo sapiens), sequence (P06213 763-1382 limits assumed): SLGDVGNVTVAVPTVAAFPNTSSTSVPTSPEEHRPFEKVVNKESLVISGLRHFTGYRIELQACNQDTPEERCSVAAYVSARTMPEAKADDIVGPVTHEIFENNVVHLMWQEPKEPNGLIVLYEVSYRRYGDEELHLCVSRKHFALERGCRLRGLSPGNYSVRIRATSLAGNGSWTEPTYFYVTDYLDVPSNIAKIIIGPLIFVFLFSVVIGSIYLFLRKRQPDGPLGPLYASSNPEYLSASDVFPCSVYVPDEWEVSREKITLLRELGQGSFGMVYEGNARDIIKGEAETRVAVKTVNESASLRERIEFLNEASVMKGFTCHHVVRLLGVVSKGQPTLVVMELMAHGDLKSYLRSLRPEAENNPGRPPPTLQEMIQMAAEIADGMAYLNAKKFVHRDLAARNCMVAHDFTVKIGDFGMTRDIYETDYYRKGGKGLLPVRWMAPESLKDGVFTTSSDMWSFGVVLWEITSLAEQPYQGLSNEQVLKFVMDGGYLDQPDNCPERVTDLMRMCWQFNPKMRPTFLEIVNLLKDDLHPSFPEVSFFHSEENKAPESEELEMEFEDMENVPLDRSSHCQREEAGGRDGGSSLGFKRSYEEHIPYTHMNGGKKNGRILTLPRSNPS
Mitogen-activated protein kinase kinase kinase 10, sequence (Q02779 whole entry): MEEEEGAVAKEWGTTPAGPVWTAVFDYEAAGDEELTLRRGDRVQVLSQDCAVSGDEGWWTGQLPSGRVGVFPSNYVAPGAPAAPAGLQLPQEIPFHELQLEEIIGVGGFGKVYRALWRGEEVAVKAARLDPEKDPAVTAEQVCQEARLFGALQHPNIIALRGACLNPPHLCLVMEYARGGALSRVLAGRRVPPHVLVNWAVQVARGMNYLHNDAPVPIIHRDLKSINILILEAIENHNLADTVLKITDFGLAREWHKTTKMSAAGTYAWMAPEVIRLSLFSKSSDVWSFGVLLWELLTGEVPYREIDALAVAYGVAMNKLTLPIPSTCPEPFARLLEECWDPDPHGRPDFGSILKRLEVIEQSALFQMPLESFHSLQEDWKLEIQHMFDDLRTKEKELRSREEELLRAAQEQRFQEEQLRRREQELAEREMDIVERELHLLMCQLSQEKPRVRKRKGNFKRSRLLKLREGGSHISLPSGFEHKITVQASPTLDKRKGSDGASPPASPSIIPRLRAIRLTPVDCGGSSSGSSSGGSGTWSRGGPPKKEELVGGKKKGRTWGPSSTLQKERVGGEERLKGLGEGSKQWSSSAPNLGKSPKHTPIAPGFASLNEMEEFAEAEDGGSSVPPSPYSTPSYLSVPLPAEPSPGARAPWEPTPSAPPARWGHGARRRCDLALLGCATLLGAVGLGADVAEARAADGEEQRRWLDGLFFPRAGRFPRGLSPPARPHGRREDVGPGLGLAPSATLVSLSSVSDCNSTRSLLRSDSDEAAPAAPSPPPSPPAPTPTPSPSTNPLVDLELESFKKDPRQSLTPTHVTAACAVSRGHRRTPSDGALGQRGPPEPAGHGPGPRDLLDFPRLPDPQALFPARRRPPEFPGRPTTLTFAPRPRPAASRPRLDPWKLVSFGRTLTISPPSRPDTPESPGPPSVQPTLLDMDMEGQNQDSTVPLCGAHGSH

Take `O=C1NCc2c3c(c4[nH]c5ccccc5c4c21)Cc1ccccc1-3`: the IC50 was 167 nM in experiment [1], 87 nM in [2], 2660 nM in experiment [3] and above 1000 nM at Protein kinase C (PKC). The compound also came in with an Inhibition in experiment [4] of 22%. Moreover, the Activity in experiment [5] was 155%. Moreover, the inhibition in [6], in experiment [7], in [8], in experiment [9], in [10] and in experiment [11] was below 30% throughout. Also, the inhibition in experiment [12], in experiment [13] and in experiment [14] was below 30% throughout.

As to `O=C1NC(=O)c2c1c1c3ccccc3[nH]c1c1sc3ccccc3c21`, the figures for the IC50 in experiment [1] and in experiment [2] were 68 nM and 58 nM, respectively.

Regarding `O=C1NC(=O)c2c1c1c3ccccc3[nH]c1c1oc3ccccc3c21`, the IC50 in experiment [1] and in experiment [2] was above 300 nM each time. In addition, the result in experiment [5] was inactive.

As for `O=C1NC(=O)c2c1c1c3ccccc3sc1c1sc3ccccc3c21`, the IC50 in experiment [1] and in [2] was above 300 nM each time.

For the compound `O=C1NC(=O)c2c1c1c(c3c2-c2ccccc2C3)Cc2ccccc2-1`, the IC50 in experiment [1] and in experiment [2] was above 300 nM in each case. Moreover, the result in experiment [5] was inactive.

`COC(=O)[C@]1(O)C[C@@H]2O[C@@]1(C)n1c3ccccc3c3c4c(c5c6ccccc6n2c5c31)C(=O)NC4` yielded an IC50 in experiment [3] of 45 nM.

Take `O=C1NC(=O)c2c1c1c(c3[nH]c4ccccc4c23)CCc2ccccc2-1`: the IC50 in [1] was 22 nM; in [2] it was 12 nM; in [3] it was 339 nM; against Protein kinase C (PKC), 83 nM; in experiment [15], above 1000 nM; in experiment [16], above 300 nM. In experiment [17], this compound displayed an IC50 of 90 nM. In addition, the Activity in experiment [5] was 178%. Besides, the inhibition in experiment [6], in [7], in experiment [8], in experiment [9], in [10] and in experiment [11] was below 30% each time. Moreover, the inhibition in experiment [12], in experiment [13] and in experiment [14] was below 30% each time.

As for `O=C1NCc2c1c1c3ccccc3[nH]c1c1[nH]c3ccccc3c21` [STAUROSPORINONE], the results for the 50% inhibitory concentration (IC50) in experiment [1] and in experiment [2] were 138 nM and 49 nM, respectively.

As for `O=C1NCc2c3c(c4sc5ccccc5c4c21)Cc1ccccc1-3`, the IC50 in [1] came to 615 nM; in experiment [2] it was 110 nM.

Take `O=C1NCc2c1c1c3ccccc3oc1c1[nH]c3ccccc3c21`: the IC50 in experiment [1] was above 10000 nM; in [2], 1110 nM. In experiment [5], the outcome was inactive.

For the compound `O=C1NC(=O)c2c1c1c(c3[nH]c4ccccc4c23)Cc2ccccc2-1`, the IC50 in [1] and in experiment [2] was above 300 nM throughout.

In the case of `O=C1NCc2c1c1c3ccccc3sc1c1[nH]c3ccccc3c21`, the IC50 was 111 nM in [1]; 26 nM in [2]; 2090 nM in experiment [3]; above 1000 nM against Protein kinase C (PKC); 88 nM in experiment [15]; above 300 nM in experiment [16]. This compound came in with an Inhibition in experiment [4] of 3%. Also, the Activity in experiment [5] is 138%. The inhibition in experiment [6], in experiment [7], in experiment [8], in experiment [9], in [10] and in [11] was below 30% throughout. Besides, the inhibition in experiment [12], in experiment [13] and in experiment [14] was below 30% in each case.

As for `O=C1NC(=O)c2c1c1c3ccccc3ccc1c1[nH]c3ccccc3c21`, the IC50 in experiment [1] and in experiment [2] was 300 nM each time.

For the compound `O=C1NC(=O)c2c1c1c(c3sc4ccccc4c23)Cc2ccccc2-1`, the IC50 in experiment [1] and in experiment [2] was above 300 nM each time.

For `O=C1NCc2c1c1c3ccccc3[nH]c1c1oc3ccccc3c21`, the IC50 in experiment [1] came out at 308 nM; in [2], 270 nM. For the same compound, in [5], the outcome was inactive.

On to `O=C1NCc2c1c1c3ccccc3[nH]c1c1sc3ccccc3c21`, for which the IC50 in experiment [1] came out at 1800 nM; in experiment [2], 171 nM.

As to `O=C1NCc2c1c1c(c3sc4ccccc4c23)Cc2ccccc2-1`, the results for the 50% inhibitory concentration (IC50) in [1] and in experiment [2] were 482 nM and 157 nM, respectively.

With `O=C1NCc2c1c1c3ccccc3sc1c1sc3ccccc3c21`, the IC50 in experiment [1] and in experiment [2] was above 10000 nM each time. In addition, the outcome in experiment [5] was inactive.

As for `O=C1NCc2c1c1c(c3c2-c2ccccc2C3)Cc2ccccc2-1`, the IC50 in experiment [1] came to 1410 nM; in experiment [2] it was 277 nM.

In the case of `O=C1NCc2c1c1c(c3[nH]c4ccccc4c23)-c2ccccc2C1`, the result in [1] and in experiment [2] was inactive.

On to `O=C1NCc2c1c1c(c3[nH]c4ccccc4c23)Cc2ccccc2-1`, for which the half-maximal inhibitory concentration (IC50) in experiment [1] is 69 nM; in [2], 40 nM; in [3], 364 nM; on Protein kinase C (PKC) it was 1196 nM. The Inhibition in [4] is recorded as 19%. Also, the Activity in experiment [5] worked out at 152%. The inhibition in experiment [6], in experiment [7], in [8], in [9], in experiment [10] and in experiment [11] was below 30% each time. In addition, the inhibition in experiment [12], in [13] and in experiment [14] was below 30% throughout.

Take `O=C1NCc2c3c(c4[nH]c5ccccc5c4c21)-c1ccccc1C3`: the result in experiment [1] and in experiment [2] was inactive.

For `O=C1NCc2c3c(c4[nH]c5ccccc5c4c21)CCc1ccccc1-3`, the IC50 in experiment [1] is 46 nM; in [2], 22 nM; in experiment [3], 3450 nM; against Protein kinase C (PKC) it was 205 nM; in experiment [15], above 1000 nM; in experiment [16] it was above 300 nM. Also, the half-maximal inhibitory concentration (IC50) in experiment [17] stood at 274 nM. The Activity in experiment [5] is 171%. Moreover, the inhibition in experiment [6], in experiment [7], in experiment [8], in [9], in [10] and in experiment [11] was below 30% in each case. The inhibition in [12], in experiment [13] and in experiment [14] was below 30% in each case.

In general, IC50 refers to the concentration needed to halve the response being measured. A word on the Inhibition: it is how much of the control response was suppressed. A lower Inhibition goes with a weak effect. As a reminder, the inhibition is the drop in the measured response relative to a control, in per cent. Low readings indicate a response near the control, high ones a response far below the control.
